Key:
NCI-H460 [1] = assay: Anticancer activity against human NCI-H460 cells assessed as cell growth at 100 uM after 48 hrs by sulforhodamine B assay relative to control; assay type: functional; settings: NCI-H460, 48 h, read-out: Activity
Procedure, shortened: (§1)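 Three-cell-line prescreen (NCI-H460 lung, MCF7 breast, SF 268 CNS), each preincubated on microtiter plates. The agent is added at a single concentration and cultures are incubated 48 h. Growth is read by sulphorhodamine B protein staining and reported as percent growth of treated versus untreated control cells; negative values indicate cell kill.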

MCF7 [2] = assay: Anticancer activity against human MCF7 cells assessed as cell growth at 100 uM after 48 hrs by sulforhodamine B assay relative to control; assay type: functional; settings: MCF7, 48 h, read-out: Activity; procedure, shortened: as §1
SF-268 [3] = assay: Anticancer activity against human SF268 cells assessed as cell growth at 100 uM after 48 hrs by sulforhodamine B assay relative to control; assay type: functional; settings: SF-268, 48 h, read-out: Activity; procedure, shortened: as §1
K562 = assay: Anticancer activity against human K562 cells after 48 hrs by sulforhodamine B assay; assay type: functional; settings: K562, 48 h
Procedure, shortened: (§2)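 Full 60-cell-line panel, compounds tested over a five-log dose range. Cells are preincubated on microtiter plates, the agent is added, and cultures run 48 h. The end point is sulphorhodamine B protein staining. GI50 is taken as the concentration giving 50% growth inhibition relative to untreated control cells.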

MOLT-4 = assay: Anticancer activity against human MOLT4 cells after 48 hrs by sulforhodamine B assay; assay type: functional; settings: MOLT-4, 48 h; procedure, shortened: as §2
A549 = assay: Anticancer activity against human A549 cells after 48 hrs by sulforhodamine B assay; assay type: functional; settings: A549, 48 h; procedure, shortened: as §2
EKVX = assay: Anticancer activity against human EKVX cells after 48 hrs by sulforhodamine B assay; assay type: functional; procedure, shortened: as §2
HOP-62 = assay: Anticancer activity against human HOP62 cells after 48 hrs by sulforhodamine B assay; assay type: functional; settings: HOP-62, 48 h; procedure, shortened: as §2
HOP-92 = assay: Anticancer activity against human HOP92 cells after 48 hrs by sulforhodamine B assay; assay type: functional; settings: HOP-92, 48 h; procedure, shortened: as §2
NCI-H226 = assay: Anticancer activity against human NCI-H226 cells after 48 hrs by sulforhodamine B assay; assay type: functional; settings: NCI-H226, 48 h; procedure, shortened: as §2
NCI-H23 = assay: Anticancer activity against human NCI-H23 cells after 48 hrs by sulforhodamine B assay; assay type: functional; settings: NCI-H23, 48 h; procedure, shortened: as §2
NCI-H322M = assay: Anticancer activity against human NCI-H322M cells after 48 hrs by sulforhodamine B assay; assay type: functional; procedure, shortened: as §2
NCI-H460 [4] = assay: Anticancer activity against human NCI-H460 cells after 48 hrs by sulforhodamine B assay; assay type: functional; settings: NCI-H460, 48 h; procedure, shortened: as §2
NCI-H522 = assay: Anticancer activity against human NCI-H522 cells after 48 hrs by sulforhodamine B assay; assay type: functional; settings: NCI-H522, 48 h; procedure, shortened: as §2
COLO 205 = assay: Anticancer activity against human COLO205 cells after 48 hrs by sulforhodamine B assay; assay type: functional; settings: COLO 205, 48 h; procedure, shortened: as §2
HCC 2998 = assay: Anticancer activity against human HCC2998 cells after 48 hrs by sulforhodamine B assay; assay type: functional; settings: HCC 2998, 48 h; procedure, shortened: as §2
HCT-116 = assay: Anticancer activity against human HCT116 cells after 48 hrs by sulforhodamine B assay; assay type: functional; settings: HCT-116, 48 h; procedure, shortened: as §2
HCT-15 = assay: Anticancer activity against human HCT15 cells after 48 hrs by sulforhodamine B assay; assay type: functional; settings: HCT-15, 48 h; procedure, shortened: as §2
HT-29 = assay: Anticancer activity against human HT-29 cells after 48 hrs by sulforhodamine B assay; assay type: functional; settings: HT-29, 48 h; procedure, shortened: as §2
KM12 = assay: Anticancer activity against human KM12 cells after 48 hrs by sulforhodamine B assay; assay type: functional; settings: KM12, 48 h; procedure, shortened: as §2
SW-620 = assay: Anticancer activity against human SW620 cells after 48 hrs by sulforhodamine B assay; assay type: functional; settings: SW-620, 48 h
Procedure, shortened: (§3)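 Cells from the 60-line full panel are preincubated on microtiter plates, then treated across a five-log dose range for 48 h. Growth is read with the protein-binding dye sulforhodamine B. GI50 is the concentration giving 50% growth inhibition relative to untreated control cells.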

SF-268 [5] = assay: Anticancer activity against human SF268 cells after 48 hrs by sulforhodamine B assay; assay type: functional; settings: SF-268, 48 h; procedure, shortened: as §2
SF-295 = assay: Anticancer activity against human SF295 cells after 48 hrs by sulforhodamine B assay; assay type: functional; settings: SF-295, 48 h; procedure, shortened: as §2
SNB-19 = assay: Anticancer activity against human SNB19 cells after 48 hrs by sulforhodamine B assay; assay type: functional; settings: SNB-19, 48 h; procedure, shortened: as §2
SNB-75 = assay: Anticancer activity against human SNB75 cells after 48 hrs by sulforhodamine B assay; assay type: functional; settings: SNB-75, 48 h; procedure, shortened: as §3
U-251 = assay: Anticancer activity against human U251 cells after 48 hrs by sulforhodamine B assay; assay type: functional; settings: U-251, 48 h; procedure, shortened: as §3
LOX IMVI = assay: Anticancer activity against human LOXIMVI cells after 48 hrs by sulforhodamine B assay; assay type: functional; procedure, shortened: as §2
Malme-3M = assay: Anticancer activity against human MALME-3M cells after 48 hrs by sulforhodamine B assay; assay type: functional; procedure, shortened: as §2
M14 = assay: Anticancer activity against human M14 cells after 48 hrs by sulforhodamine B assay; assay type: functional; settings: M14, 48 h; procedure, shortened: as §2
SK-MEL-28 = assay: Anticancer activity against human SK-MEL-28 cells after 48 hrs by sulforhodamine B assay; assay type: functional; settings: SK-MEL-28, 48 h; procedure, shortened: as §2
UACC-62 = assay: Anticancer activity against human UACC62 cells after 48 hrs by sulforhodamine B assay; assay type: functional; settings: UACC-62, 48 h; procedure, shortened: as §3
UACC-257 = assay: Anticancer activity against human UACC257 cells after 48 hrs by sulforhodamine B assay; assay type: functional; settings: UACC-257, 48 h; procedure, shortened: as §3
IGROV-1 = assay: Anticancer activity against human IGROV1 cells after 48 hrs by sulforhodamine B assay; assay type: functional; settings: IGROV-1, 48 h; procedure, shortened: as §2
OVCAR-3 = assay: Anticancer activity against human OVCAR-3 cells after 48 hrs by sulforhodamine B assay; assay type: functional; settings: OVCAR-3, 48 h; procedure, shortened: as §2
OVCAR-4 = assay: Anticancer activity against human OVCAR4 cells after 48 hrs by sulforhodamine B assay; assay type: functional; settings: OVCAR-4, 48 h; procedure, shortened: as §2
OVCAR-5 = assay: Anticancer activity against human OVCAR5 cells after 48 hrs by sulforhodamine B assay; assay type: functional; settings: OVCAR-5, 48 h; procedure, shortened: as §2
OVCAR-8 = assay: Anticancer activity against human OVCAR8 cells after 48 hrs by sulforhodamine B assay; assay type: functional; settings: OVCAR-8, 48 h; procedure, shortened: as §2
SK-OV-3 = assay: Anticancer activity against human SKOV3 cells after 48 hrs by sulforhodamine B assay; assay type: functional; settings: SK-OV-3, 48 h; procedure, shortened: as §2
786-0 = assay: Anticancer activity against human 786-0 cells after 48 hrs by sulforhodamine B assay; assay type: functional; settings: 786-0, 48 h; procedure, shortened: as §2
A498 = assay: Anticancer activity against human A498 cells after 48 hrs by sulforhodamine B assay; assay type: functional; settings: A498, 48 h; procedure, shortened: as §2
ACHN = assay: Anticancer activity against human ACHN cells after 48 hrs by sulforhodamine B assay; assay type: functional; procedure, shortened: as §2
CAKI-1 = assay: Anticancer activity against human Caki1 cells after 48 hrs by sulforhodamine B assay; assay type: functional; settings: CAKI-1, 48 h; procedure, shortened: as §2
RXF 393 = assay: Anticancer activity against human RXF393 cells after 48 hrs by sulforhodamine B assay; assay type: functional; settings: RXF 393, 48 h; procedure, shortened: as §2
SN12C = assay: Anticancer activity against human SN12C cells after 48 hrs by sulforhodamine B assay; assay type: functional; procedure, shortened: as §2
TK-10 = assay: Anticancer activity against human TK10 cells after 48 hrs by sulforhodamine B assay; assay type: functional; settings: TK-10, 48 h; procedure, shortened: as §3
UO-31 = assay: Anticancer activity against human UO31 cells after 48 hrs by sulforhodamine B assay; assay type: functional; settings: UO-31, 48 h; procedure, shortened: as §3
PC-3 = assay: Anticancer activity against human PC3 cells after 48 hrs by sulforhodamine B assay; assay type: functional; settings: PC-3, 48 h; procedure, shortened: as §2
DU-145 = assay: Anticancer activity against human DU145 cells after 48 hrs by sulforhodamine B assay; assay type: functional; settings: DU-145, 48 h; procedure, shortened: as §2
MCF7 [6] = assay: Anticancer activity against human MCF7 cells after 48 hrs by sulforhodamine B assay; assay type: functional; settings: MCF7, 48 h; procedure, shortened: as §2
NCI/ADR-RES = assay: Anticancer activity against human NCI/ADR-RES cells after 48 hrs by sulforhodamine B assay; assay type: functional; procedure, shortened: as §2
MDA-MB-231 = assay: Anticancer activity against human MDA-MB-231 cells after 48 hrs by sulforhodamine B assay; assay type: functional; settings: MDA-MB-231, 48 h; procedure, shortened: as §2
MDA-MB-435 = assay: Anticancer activity against human MDA-MB-435 cells after 48 hrs by sulforhodamine B assay; assay type: functional; settings: MDA-MB-435, 48 h; procedure, shortened: as §2
BT-549 = assay: Anticancer activity against human BT549 cells after 48 hrs by sulforhodamine B assay; assay type: functional; settings: BT-549, 48 h; procedure, shortened: as §2
T47D = assay: Anticancer activity against human T47D cells after 48 hrs by sulforhodamine B assay; assay type: functional; procedure, shortened: as §3
[7] = Acute toxicity in orally dosed Swiss albino mouse after 24 hrs; assay type: organism-based; settings: in vivo, po
Procedure, shortened: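 Male Swiss albino mice (Mus musculus); median lethal dose (LD50) determined after oral dosing, read at 24 h.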

Structure (SMILES): Fc1cc(-c2nnc3n2N=C(c2ccc(Cl)cc2)CS3)c(Cl)cc1Cl
- growth at 100 µM (NCI-H460 [1]): 3%
- growth at 100 µM (MCF7 [2]): 3%
- growth at 100 µM (SF-268 [3]): 3%
- GI50 (K562): 1.69 µM
- GI50 (MOLT-4): 1.06 µM
- GI50 (A549): 18.3 µM
- GI50 (EKVX): 27.4 µM
- GI50 (HOP-62): 20.1 µM
- GI50 (HOP-92): 16.4 µM
- GI50 (NCI-H226): 18.1 µM
- GI50 (NCI-H23): 13.8 µM
- GI50 (NCI-H322M): 16.2 µM
- GI50 (NCI-H460 [4]): 19.1 µM
- GI50 (NCI-H522): 1.8 µM
- GI50 (COLO 205): 7.09 µM
- GI50 (HCC 2998): 13.6 µM
- GI50 (HCT-116): 2.36 µM
- GI50 (HCT-15): 1.86 µM
- GI50 (HT-29): 4.6 µM
- GI50 (KM12): 8.08 µM
- GI50 (SW-620): 1.91 µM
- GI50 (SF-268 [5]): 13.2 µM
- GI50 (SF-295): 15.7 µM
- GI50 (SNB-19): 19.5 µM
- GI50 (SNB-75): 3.37 µM
- GI50 (U-251): 10.6 µM
- GI50 (LOX IMVI): 1.69 µM
- GI50 (Malme-3M): 2.37 µM
- GI50 (M14): 4.87 µM
- GI50 (SK-MEL-28): 6.41 µM
- GI50 (UACC-62): 3.63 µM
- GI50 (UACC-257): 15.7 µM
- GI50 (IGROV-1): 3.39 µM
- GI50 (OVCAR-3): 15.1 µM
- GI50 (OVCAR-4): 5.35 µM
- GI50 (OVCAR-5): 10.6 µM
- GI50 (OVCAR-8): 14.8 µM
- GI50 (SK-OV-3): 25.4 µM
- GI50 (786-0): 2.08 µM
- GI50 (A498): 21 µM
- GI50 (ACHN): 4.82 µM
- GI50 (CAKI-1): 4.21 µM
- GI50 (RXF 393): 11.4 µM
- GI50 (SN12C): 3.6 µM
- GI50 (TK-10): 3.11 µM
- GI50 (UO-31): 1.89 µM
- GI50 (PC-3): 18.7 µM
- GI50 (DU-145): 3.41 µM
- GI50 (MCF7 [6]): 6.24 µM
- GI50 (NCI/ADR-RES): 3.12 µM
- GI50 (MDA-MB-231): 10.8 µM
- GI50 (MDA-MB-435): 4.55 µM
- GI50 (BT-549): 3.27 µM
- GI50 (T47D): 3.9 µM
- LD50 at 24 h [7]: 227 mg/kg
